Test results: ChEMBL document CHEMBL1157420, “2-phenyl-4-piperazinylbenzimidazoles: orally active inhibitors of the gonadotropin releasing hormone (GnRH) receptor” (Bioorg Med Chem, 2008)

Tests used:
[1] = target: T1, Gonadotropin-releasing hormone receptor (Homo sapiens) (UniProt P30968); assay: Displacement of [125I]-(D-Trp6)LHRH from human recombinant GnRH receptor at 10 uM
T1 sequence (whole entry): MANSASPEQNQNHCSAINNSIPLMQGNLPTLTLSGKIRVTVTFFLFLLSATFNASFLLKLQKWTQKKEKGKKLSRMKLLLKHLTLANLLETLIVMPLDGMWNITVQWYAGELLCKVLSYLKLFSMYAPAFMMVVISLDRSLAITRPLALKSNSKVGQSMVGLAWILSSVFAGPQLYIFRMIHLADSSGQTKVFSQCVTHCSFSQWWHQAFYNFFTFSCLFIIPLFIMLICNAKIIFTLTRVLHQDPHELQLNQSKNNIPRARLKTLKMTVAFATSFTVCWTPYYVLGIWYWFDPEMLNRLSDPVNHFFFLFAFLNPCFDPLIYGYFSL
Outline: (§1)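 Membranes from recombinant cells expressing human or rat GnRH receptor, made in 25 mM Tris-Cl pH 7.4 with 0.1% sodium azide and 0.1% BSA. 50 μg protein incubated with about 50,000 cpm 125I-(D-Trp6)-LHRH for 2 h at 4 °C, with increasing unlabeled competitor. Filtered on BSA-presoaked glass-fiber filters, washed twice, counted by gamma counter. Percent inhibition and IC50 derived.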

[2] = target: T2, Gonadotropin-releasing hormone receptor (Homo sapiens, UniProt P30968); assay: Displacement of [125I]-(D-Trp6)LHRH from human recombinant GnRH receptor; outline: as §1
T2 sequence (P30968 whole entry): T1 sequence (whole entry)

[3] = target: T3, 5-hydroxytryptamine receptor 1A (Homo sapiens, UniProt P08908); assay: Binding affinity to human 5HT1A receptor
T3 sequence (P08908 whole entry): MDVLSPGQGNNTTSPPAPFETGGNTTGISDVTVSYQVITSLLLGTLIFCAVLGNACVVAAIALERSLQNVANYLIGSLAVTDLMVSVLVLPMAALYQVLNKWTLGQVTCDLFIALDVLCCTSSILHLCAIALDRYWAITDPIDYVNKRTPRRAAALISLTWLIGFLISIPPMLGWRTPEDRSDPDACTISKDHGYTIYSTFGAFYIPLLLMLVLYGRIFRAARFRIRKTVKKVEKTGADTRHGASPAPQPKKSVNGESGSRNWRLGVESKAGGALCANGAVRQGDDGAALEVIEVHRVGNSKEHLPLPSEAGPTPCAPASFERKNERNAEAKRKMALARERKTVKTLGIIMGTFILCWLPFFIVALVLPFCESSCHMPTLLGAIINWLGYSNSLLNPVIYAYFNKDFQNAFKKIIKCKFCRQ

[4] = target: T4, Gonadotropin-releasing hormone receptor (Rattus norvegicus, UniProt P30969); assay: Displacement of [125I]-(D-Trp6)LHRH from rat recombinant GnRH receptor; outline: as §1
T4 sequence (P30969 whole entry): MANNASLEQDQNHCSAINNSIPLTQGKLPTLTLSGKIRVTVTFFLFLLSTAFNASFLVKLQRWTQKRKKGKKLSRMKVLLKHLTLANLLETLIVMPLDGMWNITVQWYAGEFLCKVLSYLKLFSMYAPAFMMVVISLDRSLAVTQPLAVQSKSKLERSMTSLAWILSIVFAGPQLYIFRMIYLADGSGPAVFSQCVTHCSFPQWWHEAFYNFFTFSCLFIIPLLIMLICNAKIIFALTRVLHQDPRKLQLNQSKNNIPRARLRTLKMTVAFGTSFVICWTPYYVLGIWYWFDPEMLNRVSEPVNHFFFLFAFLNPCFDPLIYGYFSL

[5] = target: T2, Gonadotropin-releasing hormone receptor; assay: Antagonist activity at human recombinant GnRH receptor assessed as reduction in (D-Trp6)LHRH-induced myo-(1,2)-[3H]inositol production; type: functional
Outline: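 Recombinant cells expressing human GnRH receptor, pre-labeled with myo-(1,2)-3H-inositol, incubated 1 h in medium with lithium chloride and D-Trp6-LHRH, with or without antagonist. Cells then lysed and labeled inositol phosphates separated from inositol by […] and counted. Run in triplicate, repeated in three independent experiments; IC50 derived.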

[6] = target: T5, 5-hydroxytryptamine receptor 1A (Homo sapiens) (UniProt P08908); assay: Binding affinity to 5HT1A receptor at 10 uM
T5 sequence (whole entry): T3 sequence (P08908 whole entry)

[7] = target: T4, Gonadotropin-releasing hormone receptor; assay: Antagonist activity at […] GnRH receptor in CO2 asphyxiated rat primary pituitary cells assessed as reduction in (D-Trp6)LHRH-induced LH release; type: functional, cell-based, Pituitary gland cell
Outline: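 Anterior pituitaries from adult rats were minced, dissociated and plated at 30,000 cells/well in DMEM with 25 mM Hepes and 10% FBS, then cultured 72 h at 37 °C, 5% CO2. After washing, cells were treated 3 h in 0.1% BSA medium with an antagonist dose response plus an ED50 concentration of D-Trp6-LHRH. LH in medium measured by RIA; cell toxicity checked by CellTiter-Glo.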

[8] = target: T6, Alpha-1A adrenergic receptor (Homo sapiens) (UniProt P35348); assay: Binding affinity to alpha1 adrenergic receptor at 10 uM
T6 sequence (whole entry): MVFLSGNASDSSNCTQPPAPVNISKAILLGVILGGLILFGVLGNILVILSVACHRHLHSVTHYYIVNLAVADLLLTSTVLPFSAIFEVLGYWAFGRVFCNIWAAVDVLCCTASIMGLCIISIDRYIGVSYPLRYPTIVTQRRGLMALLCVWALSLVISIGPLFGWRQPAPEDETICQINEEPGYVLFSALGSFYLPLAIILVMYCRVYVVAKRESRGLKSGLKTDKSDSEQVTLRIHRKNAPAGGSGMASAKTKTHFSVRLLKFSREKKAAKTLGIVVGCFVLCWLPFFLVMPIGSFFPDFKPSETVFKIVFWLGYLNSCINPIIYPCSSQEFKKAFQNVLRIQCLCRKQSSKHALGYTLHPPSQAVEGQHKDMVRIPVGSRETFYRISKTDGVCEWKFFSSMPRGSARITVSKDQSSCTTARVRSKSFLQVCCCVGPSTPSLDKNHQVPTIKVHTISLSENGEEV

[9] = target: 5-hydroxytryptamine receptor 1B (Homo sapiens, UniProt P28222); assay: Binding affinity to human 5HT1B receptor
Chain of 5-hydroxytryptamine receptor 1B (P28222 whole entry): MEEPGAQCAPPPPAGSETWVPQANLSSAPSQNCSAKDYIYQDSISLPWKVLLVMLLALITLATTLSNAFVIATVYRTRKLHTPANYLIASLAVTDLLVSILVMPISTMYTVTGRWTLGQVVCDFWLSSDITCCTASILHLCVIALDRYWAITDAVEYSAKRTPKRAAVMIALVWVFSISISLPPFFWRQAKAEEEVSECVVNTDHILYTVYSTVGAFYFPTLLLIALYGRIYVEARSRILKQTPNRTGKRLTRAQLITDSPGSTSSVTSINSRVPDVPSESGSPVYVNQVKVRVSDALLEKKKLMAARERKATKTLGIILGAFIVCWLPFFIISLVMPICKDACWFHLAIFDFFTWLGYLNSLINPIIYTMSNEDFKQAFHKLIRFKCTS

[10] = target: 5-hydroxytryptamine receptor 1D (Homo sapiens, UniProt P28221); assay: Binding affinity to human 5HT1D receptor
Chain of 5-hydroxytryptamine receptor 1D (P28221 whole entry): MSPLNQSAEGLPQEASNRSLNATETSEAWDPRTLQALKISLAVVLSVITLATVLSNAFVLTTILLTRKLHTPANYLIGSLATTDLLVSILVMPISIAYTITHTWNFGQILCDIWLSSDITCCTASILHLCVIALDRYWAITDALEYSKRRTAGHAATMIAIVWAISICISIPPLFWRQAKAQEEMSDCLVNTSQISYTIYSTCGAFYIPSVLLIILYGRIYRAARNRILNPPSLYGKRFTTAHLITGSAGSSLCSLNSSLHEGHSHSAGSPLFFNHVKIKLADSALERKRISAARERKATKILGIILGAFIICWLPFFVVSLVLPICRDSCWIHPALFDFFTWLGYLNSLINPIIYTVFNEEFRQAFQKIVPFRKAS

Structure (SMILES)	Activity [1] [%]	IC50 [2] [nM]	IC50 [4] [nM]	IC50 [5] [nM]	also measured
FC(F)(F)c1nc2c(N3CCN(CCOc4ccc5[nH]c(=S)[nH]c5c4)CC3)cccc2[nH]1	–	4500	–	–	–
FC(F)(F)c1nc2c(N3CCN(CCc4cccc5nc(C(F)(F)F)[nH]c45)CC3)cccc2[nH]1	26	–	–	–	–
CC(C)c1ccc(-c2nc3c(N4CCN(CCOc5cccc6nc(C(F)(F)F)[nH]c56)CC4)cccc3[nH]2)cc1	–	120	990	450	–
CC(C)(C)c1ccc(-c2nc3c(N4CCN(Cc5cccc6[nH]c(=S)[nH]c56)CC4)cccc3[nH]2)cc1	–	6.2	110	14	Activity [6]: 5%; IC50 [7]: 240 nM; Activity [8]: 7%
FC(F)(F)c1nc2c(N3CCN(Cc4cccc5[nH]c(=S)[nH]c45)CC3)cccc2[nH]1	–	580	51000	3400	–
CC(C)(C)c1ccc(-c2nc3c(N4CCN(Cc5cccc6[nH]c(=O)c(=O)[nH]c56)CC4)cccc3[nH]2)cc1	–	5.7	72	24	IC50 [7]: 480 nM
Cn1c(C(F)(F)F)nc2c(N3CCN(CCOc4cccc5[nH]c(C(F)(F)F)nc45)CC3)cccc21	5	–	–	–	–
FC(F)(F)c1nc2c(N3CCN(CCc4cccc5[nH]c(=S)[nH]c45)CC3)cccc2[nH]1	51	–	–	–	–
CC(C)(C)c1ccc(-c2nc3c(N4CCN(Cc5cccc6[nH]c(=O)[nH]c56)CC4)cccc3[nH]2)cc1	–	8.7	680	63	IC50 [7]: 1500 nM

Continued, in another order:

Activity [1] [%]	IC50 [2] [nM]	IC50 [4] [nM]	IC50 [5] [nM]	Structure (SMILES)	also measured
1	–	–	–	S=c1[nH]c2cccc(OCCN3CCN(c4cccc5nccnc45)CC3)c2[nH]1	–
5	–	–	–	S=c1[nH]c2cccc(OCCN3CCN(c4cccc5[nH]cnc45)CC3)c2[nH]1	–
–	3300	–	–	FC(F)(F)c1nc2c(N3CCN(CCCOc4cccc5[nH]c(=S)[nH]c45)CC3)cccc2[nH]1	Ki [3]: 2.3 nM
–	6300	> 100000	–	FC(F)(F)C(F)(F)c1nc2c(N3CCN(CCOc4cccc5[nH]c(=S)[nH]c45)CC3)cccc2[nH]1	–
11	–	–	–	FC(F)(F)c1nc2cc(N3CCN(CCOc4cccc5[nH]c(=S)[nH]c45)CC3)ccc2[nH]1	–
47	–	–	–	Cc1cccc(-c2nc3c(N4CCN(CCOc5cccc6[nH]c(=S)[nH]c56)CC4)cccc3[nH]2)c1	–
–	1500	15000	9200	FC(F)(F)c1nc2c(N3CCN(CCOc4cccc5nc(C(F)(F)F)[nH]c45)CC3)cccc2[nH]1	Ki ([3]; read-out: Ki): 19 nM; IC50 [7]: 83000 nM; Ki [9]: 60 nM; Ki [10]: 0.55 nM
–	1300	–	2800	Cc1ccc(-c2nc3c(N4CCN(CCOc5cccc6[nH]c(=S)[nH]c56)CC4)cccc3[nH]2)cc1	–
8	–	–	–	Cn1c(C(F)(F)F)nc2c(N3CCN(CCOc4cccc5[nH]c(=S)[nH]c45)CC3)cccc21	–
